Data as given in ChEMBL document CHEMBL4049457, “Pentafluorosulfanyl-Substituted Benzopyran Analogues As New Cyclooxygenase-2 Inhibitors with Excellent Pharmacokinetics and Efficacy in Blocking Inflammation” (J Med Chem, 2017).

How the values were obtained:
[1] = target: T1, Prostaglandin G/H synthase 2 (Homo sapiens, UniProt P35354); assay: Inhibition of recombinant human COX-2 preincubated for 15 mins followed by fluorometric substrate/heme addition for 15 mins subsequently incubated with arachidonic acid for 2 mins by fluorescence analysis
T1 sequence (P35354 whole entry): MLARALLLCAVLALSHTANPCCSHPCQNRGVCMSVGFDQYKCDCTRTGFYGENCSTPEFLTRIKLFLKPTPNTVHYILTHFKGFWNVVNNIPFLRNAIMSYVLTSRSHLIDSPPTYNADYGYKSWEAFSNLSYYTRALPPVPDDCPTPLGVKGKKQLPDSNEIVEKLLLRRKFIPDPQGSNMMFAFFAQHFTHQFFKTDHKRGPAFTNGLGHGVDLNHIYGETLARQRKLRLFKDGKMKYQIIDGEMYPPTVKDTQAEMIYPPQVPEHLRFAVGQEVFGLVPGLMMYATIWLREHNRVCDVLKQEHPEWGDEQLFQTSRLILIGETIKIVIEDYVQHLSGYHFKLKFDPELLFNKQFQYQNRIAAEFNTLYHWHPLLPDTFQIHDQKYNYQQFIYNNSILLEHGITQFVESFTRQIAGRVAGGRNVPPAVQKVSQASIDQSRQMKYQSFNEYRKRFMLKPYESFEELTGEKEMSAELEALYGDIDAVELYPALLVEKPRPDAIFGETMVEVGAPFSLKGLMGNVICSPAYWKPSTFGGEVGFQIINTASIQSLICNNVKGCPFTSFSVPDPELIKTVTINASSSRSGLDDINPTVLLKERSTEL

[2] = (§1) Protein binding in human plasma at 10 uM after 5 hrs by rapid equilibrium dialysis; format: ADME, cell-free; settings: read-out: PPB (converted)
Summary of the method: (§2)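 Rapid equilibrium dialysis against human plasma for 5 h; drug in plasma and buffer chambers quantified by LC/MS; bound % = [1 − (buffer/plasma concentration)] × 100, n = 3.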

[3] = target: Prostaglandin G/H synthase 1 (Homo sapiens, UniProt P23219); assay: Inhibition of human COX-1 preincubated for 15 mins followed by fluorometric substrate/heme addition for 15 mins subsequently incubated with arachidonic acid for 2 mins by fluorescence analysis; format: ADME
Prostaglandin G/H synthase 1, sequence (P23219 whole entry): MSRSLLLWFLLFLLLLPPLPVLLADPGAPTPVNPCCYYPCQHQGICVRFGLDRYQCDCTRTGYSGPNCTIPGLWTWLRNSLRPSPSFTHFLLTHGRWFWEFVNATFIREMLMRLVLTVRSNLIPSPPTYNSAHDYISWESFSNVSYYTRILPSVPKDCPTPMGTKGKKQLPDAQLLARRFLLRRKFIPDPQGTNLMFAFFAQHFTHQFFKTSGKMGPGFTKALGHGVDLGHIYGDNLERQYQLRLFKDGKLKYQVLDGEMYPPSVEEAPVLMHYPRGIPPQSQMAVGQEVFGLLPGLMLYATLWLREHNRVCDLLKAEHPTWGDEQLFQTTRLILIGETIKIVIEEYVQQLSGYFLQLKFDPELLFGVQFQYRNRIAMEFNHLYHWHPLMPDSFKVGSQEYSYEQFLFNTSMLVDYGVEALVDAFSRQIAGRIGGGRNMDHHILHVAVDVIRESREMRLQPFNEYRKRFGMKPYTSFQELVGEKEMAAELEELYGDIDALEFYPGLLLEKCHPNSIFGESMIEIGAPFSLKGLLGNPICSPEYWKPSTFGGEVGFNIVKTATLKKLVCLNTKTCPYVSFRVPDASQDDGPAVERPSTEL

[4] = target: Voltage-gated inwardly rectifying potassium channel KCNH2 (Homo sapiens, UniProt Q12809); assay: Binding affinity to human ERG up to 50 uM after 2 hrs by fluorescence polarization assay
Voltage-gated inwardly rectifying potassium channel KCNH2, sequence (Q12809 whole entry): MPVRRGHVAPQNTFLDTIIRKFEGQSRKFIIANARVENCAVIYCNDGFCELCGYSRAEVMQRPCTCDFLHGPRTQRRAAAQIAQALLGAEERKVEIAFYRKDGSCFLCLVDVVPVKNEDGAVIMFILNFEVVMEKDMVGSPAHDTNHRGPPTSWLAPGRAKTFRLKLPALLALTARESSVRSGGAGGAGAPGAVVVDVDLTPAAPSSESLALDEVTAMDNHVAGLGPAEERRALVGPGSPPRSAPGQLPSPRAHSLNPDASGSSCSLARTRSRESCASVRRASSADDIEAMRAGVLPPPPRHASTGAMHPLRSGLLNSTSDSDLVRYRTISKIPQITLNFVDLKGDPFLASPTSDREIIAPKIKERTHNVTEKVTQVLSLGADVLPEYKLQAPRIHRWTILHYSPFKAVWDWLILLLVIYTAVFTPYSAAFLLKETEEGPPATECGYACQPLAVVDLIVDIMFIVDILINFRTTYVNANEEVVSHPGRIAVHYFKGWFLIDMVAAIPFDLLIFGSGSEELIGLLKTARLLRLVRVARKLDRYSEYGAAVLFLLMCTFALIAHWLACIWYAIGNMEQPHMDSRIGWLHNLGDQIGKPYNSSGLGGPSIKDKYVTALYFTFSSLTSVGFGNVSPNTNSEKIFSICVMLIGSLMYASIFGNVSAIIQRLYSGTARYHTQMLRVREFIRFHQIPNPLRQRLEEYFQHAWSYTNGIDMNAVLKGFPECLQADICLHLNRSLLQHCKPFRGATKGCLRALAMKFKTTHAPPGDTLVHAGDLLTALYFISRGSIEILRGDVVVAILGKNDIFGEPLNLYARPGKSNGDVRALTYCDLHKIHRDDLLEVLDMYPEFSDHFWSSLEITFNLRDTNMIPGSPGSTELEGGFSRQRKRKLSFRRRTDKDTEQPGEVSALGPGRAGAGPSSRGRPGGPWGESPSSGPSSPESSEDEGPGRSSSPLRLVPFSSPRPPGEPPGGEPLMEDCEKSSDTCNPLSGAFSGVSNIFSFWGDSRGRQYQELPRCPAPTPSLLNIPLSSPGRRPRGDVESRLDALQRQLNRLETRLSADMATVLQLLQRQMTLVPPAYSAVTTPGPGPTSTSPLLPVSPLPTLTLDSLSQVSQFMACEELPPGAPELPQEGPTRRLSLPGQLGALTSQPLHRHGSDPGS
Summary of the method: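 Fluorescence polarization tracer displacement kit: hERG membrane plus red tracer with compound or positive control, 2 h at room temperature, read with polarized excitation/emission filters; dofetilide-binding surrogate for hERG.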

Rattus norvegicus [5] = assay: Antiarthritic activity in adjuvant-induced Lewis rat model of arthritis assessed as reduction in arthritis score administered via oral gavage once daily starting from day 15 to 25 post adjuvant injection measured post last dose; format: functional; settings: 360 h
Summary of the method: (§3)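 Adjuvant arthritis in male Lewis rats (170–200 g): 1 mg heat-killed M. tuberculosis in 0.2 mL mineral oil into tail base; responders (left hind paw >0.375 mL above day 0 at day 14) randomized, n = 6/group. Oral gavage once daily in 0.5% methylcellulose at 0.1–10 mg/kg, days 15–24. Day 25: plethysmometer paw volume, limb scores 0–4 (total 0–16), movement 0–3; ED50 derived.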

Rattus norvegicus [6] = assay: Antiinflammatory activity in carrageenan induced Sprague-Dawley rat model of inflammation assessed as reduction in PGE2 levels in air pouch administered via po 1 hr prior to carrageenan challenge measured 3 hrs post challenge by ELISA; format: functional
Summary of the method: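 Male SD rats; 20 mL sterile air injected subcutaneously in back. Oral dosing in 0.5% carboxymethyl cellulose at 0.03–10 mg/kg (n = 6), vehicle control; 1 h later 6 mL 1% carrageenan into pouch (one day after pouch formation).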

Rattus norvegicus [7] = assay: Antiarthritic activity in adjuvant-induced Lewis rat model of arthritis assessed as reduction in movement disorder administered via oral gavage once daily starting from day 15 to 25 post adjuvant injection measured post last dose; format: functional; settings: 360 h; summary of the method: as §3
Rattus norvegicus [8] = assay: Antiinociceptive activity in carrageenan induced Sprague-Dawley rat model of pain assessed as reversal of paw thermal hyperalgesia administered via po 0.5 hrs prior to carrageenan challenge measured 3 hrs post challenge; format: functional
Summary of the method: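 Male SD rats (180–220 g), 0.2 mL 3% λ-carrageenan subcutaneously into right hind paw; oral dosing in 0.5% carboxymethyl cellulose at 1–100 mg/kg (n = 6) 0.5 h before.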

Rattus norvegicus [9] = assay: Antiarthritic activity in adjuvant-induced Lewis rat model of arthritis assessed as reduction in paw edema administered via oral gavage once daily starting from day 15 to 25 post adjuvant injection measured post last dose; format: functional; settings: 360 h; summary of the method: as §3
Rattus norvegicus [10] = assay: Antiinflammatory activity in carrageenan induced Sprague-Dawley rat model of inflammation assessed as reduction in paw edema administered via po 0.5 hrs prior to carrageenan challenge measured 1 to 4 hrs post challenge by plethysmometer; format: functional
Summary of the method: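 Male SD rats dosed orally in 0.5% carboxymethyl cellulose at 1, 3, 10, 30, 100 mg/kg (n = 6), vehicle control, 0.5 h before carrageenan into right hind paw. Paw volume by water-displacement plethysmometer before and after injection; percent inhibition from paw-volume increment versus controls; ED50 fitted.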

Plasma = assay: as §1; format: ADME, cell-free; settings: 5 h, 10 µM; summary of the method: as §2
Rattus norvegicus [11] = assay: Antiarthritic activity in adjuvant-induced Lewis rat model of arthritis assessed as inhibition of arthritis score at 10 mg/kg administered via oral gavage every 5 days starting from day 15 to 25 post adjuvant injection measured post last dose; format: functional
Summary of the method: (§4)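 Lewis male rats (170–200 g) given 1 mg heat-killed M. tuberculosis in 0.2 mL mineral oil at tail base; rats with left hind paw volume increase >0.375 mL by day 14 selected. Compound dosed orally at 10 mg/kg every 5 days from day 15 (two doses). Scored day 25: paw volume, arthritis 0–16 (erythema/swelling), movement 0–3.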

[12] = Tmax in Sprague-Dawley rat at 5 mg/kg, iv by LC-MS/MS analysis; format: ADME, organism-based; settings: in vivo
[13] = Half-life in Sprague-Dawley rat at 5 mg/kg, iv by LC-MS/MS analysis; format: ADME, organism-based; settings: in vivo
[14] = Half-life in Sprague-Dawley rat at 5 mg/kg, po administered via gastric gavage by LC-MS/MS analysis; format: ADME, organism-based; settings: in vivo
Rattus norvegicus [15] = assay: Antiarthritic activity in adjuvant-induced Lewis rat model of arthritis assessed as inhibition of paw edema score at 10 mg/kg administered via oral gavage every 5 days starting from day 15 to 25 post adjuvant injection measured post last dose; format: functional; summary of the method: as §4
[16] = Oral bioavailability in Sprague-Dawley rat at 5 mg/kg administered via gastric gavage by LC-MS/MS analysis; format: ADME, organism-based; settings: in vivo
Rattus norvegicus [17] = assay: Antiarthritic activity in adjuvant-induced Lewis rat model of arthritis assessed as inhibition of movement disorder score at 10 mg/kg administered via oral gavage every 5 days starting from day 15 to 25 post adjuvant injection measured post last dose; format: functional; summary of the method: as §4
[18] = Cmax in Sprague-Dawley rat at 5 mg/kg, po administered via gastric gavage by LC-MS/MS analysis; format: ADME, organism-based; design: dose 5 mg/kg, route oral; settings: in vivo
[19] = AUC (0 to infinity) in Sprague-Dawley rat at 5 mg/kg, iv by LC-MS/MS analysis; format: ADME, organism-based; design: dose 5 mg/kg, time infinity, route intravenous; settings: in vivo
[20] = Cmax in Sprague-Dawley rat at 5 mg/kg, iv by LC-MS/MS analysis; format: ADME, organism-based; design: dose 5 mg/kg, route intravenous; settings: in vivo
[21] = Tmax in Sprague-Dawley rat at 5 mg/kg, po administered via gastric gavage by LC-MS/MS analysis; format: ADME, organism-based; settings: in vivo
[22] = AUC (0 to infinity) in Sprague-Dawley rat at 5 mg/kg, po administered via gastric gavage by LC-MS/MS analysis; format: ADME, organism-based; design: dose 5 mg/kg, route oral, time infinity; settings: in vivo

## O=C(O)C1=Cc2cc(S(F)(F)(F)(F)F)cc(Br)c2O[C@H]1C(F)(F)F
[1]
  IC50: 340 nM
[2]
  fraction unbound at 5 h, 10 µM: 0.0005
[3]
  IC50: > 10 µM

## CCc1cc(S(F)(F)(F)(F)F)cc2c1OC(C(F)(F)F)C(C(=O)O)=C2 (centres undefined)
[4]
  Activity: Not Active
[1]
  IC50: 60 nM
[3]
  IC50: > 10 µM

## O=C(O)C1=Cc2ccc(S(F)(F)(F)(F)F)cc2OC1C(F)(F)F (centres undefined)
[1]
  IC50: > 10000 nM
[2]
  fraction unbound at 5 h, 10 µM: 0.0006
[3]
  IC50: > 10 µM

## CCCc1cc(S(F)(F)(F)(F)F)cc2c1OC(C(F)(F)F)C(C(=O)O)=C2 (centres undefined)
[4]
  Activity: Not Active
[1]
  IC50: 46 nM
[3]
  IC50: > 10 µM

## O=C(O)C1=Cc2cc(S(F)(F)(F)(F)F)cc(Br)c2OC1C(F)(F)F (racemic)
[1]
  IC50: 56 nM
[3]
  IC50: > 10 µM

## Cc1ccc(-c2cc(C(F)(F)F)nn2-c2ccc(S(N)(=O)=O)cc2)cc1 [CELECOXIB]
Rattus norvegicus [5]
  ED50: 0.71 mg/kg
Rattus norvegicus [6]
  ED50: 0.69 mg/kg
Rattus norvegicus [7]
  ED50: 9.2 mg/kg
Rattus norvegicus [8]
  ED50: 5 mg/kg
Rattus norvegicus [9]
  ED50: 1.6 mg/kg
Rattus norvegicus [10]
  ED50: 2.8 mg/kg

## Cc1cc(S(F)(F)(F)(F)F)cc2c1OC(C(F)(F)F)C(C(=O)O)=C2 (centres undefined)
[4]
  Activity: Not Active
[1]
  IC50: 26 nM
[2]
  fraction unbound at 5 h, 10 µM: 0.0005
[3]
  IC50: > 10 µM

## CCCCc1cc(S(F)(F)(F)(F)F)cc2c1OC(C(F)(F)F)C(C(=O)O)=C2 (centres undefined)
[4]
  Activity: Not Active
[1]
  IC50: 190 nM
[2]
  fraction unbound at 5 h, 10 µM: 0.0008
[3]
  IC50: > 10 µM

## O=C(O)C1=Cc2cc(S(F)(F)(F)(F)F)cc(Cc3ccccc3)c2OC1C(F)(F)F (centres undefined)
[1]
  IC50: > 100000 nM
[3]
  IC50: > 10 µM

## O=C(O)C1=Cc2cc(S(F)(F)(F)(F)F)ccc2O[C@@H]1C(F)(F)F
[4]
  Activity: Not Active
[1]
  IC50: 10 nM
[2]
  fraction unbound at 5 h, 10 µM: 0.0004
[3]
  IC50: > 30 µM

## O=C(O)C1=Cc2cc(S(F)(F)(F)(F)F)cc(Br)c2O[C@@H]1C(F)(F)F
[1]
  IC50: 8 nM
[2]
  fraction unbound at 5 h, 10 µM: 0.0009
[3]
  IC50: > 10 µM

## O=CC1=Cc2cc(S(F)(F)(F)(F)F)ccc2OC1C(F)(F)F (centres undefined)
[1]
  IC50: > 10000 nM
[3]
  IC50: > 10 µM

## CN(C)CCCN1c2ccccc2Sc2ccc(Cl)cc21.Cl [CHLORPROMAZINE HYDROCHLORIDE]
Plasma
  PPB: 99.82%

## O=C(O)C1=Cc2cc(S(F)(F)(F)(F)F)ccc2O[C@H]1C(F)(F)F
[1]
  IC50: 302 nM
[3]
  IC50: > 10 µM

## O=CC1=Cc2cc(S(F)(F)(F)(F)F)cc(Br)c2OC1C(F)(F)F (centres undefined)
[1]
  IC50: > 10000 nM
[3]
  IC50: > 10 µM

## O=C(O)C1=Cc2cc(S(F)(F)(F)(F)F)ccc2OC1C(F)(F)F (centres undefined)
Rattus norvegicus [5]
  ED50: 0.094 mg/kg
Rattus norvegicus [11]
  inhibition in vivo at 10 mg/kg: 69.6%
[4]
  Activity: Not Active
[12]
  Tmax: 1.98 min
[1]
  IC50: 18 nM
[2]
  fraction unbound at 5 h, 10 µM: 0.001
[3]
  IC50: > 10 µM
[13]
  half-life: 1040 min
Rattus norvegicus [6]
  Activity: Dose-dependent effect
  ED50: 0.37 mg/kg
[14]
  half-life: 750 min
Rattus norvegicus [15]
  inhibition in vivo at 10 mg/kg: 66.9%
[16]
  bioavailability: 100 to 114%
Rattus norvegicus [17]
  inhibition in vivo at 10 mg/kg: 79.2%
[18]
  Cmax: 15300 ng/mL
Rattus norvegicus [7]
  ED50: 0.12 mg/kg
Rattus norvegicus [8]
  Activity: Dose-dependent effect
  ED50: 2.8 mg/kg
[19]
  AUC(0-inf): 364 µg·h/mL
Rattus norvegicus [9]
  ED50: 0.093 mg/kg
[20]
  Cmax: 31700 ng/mL
[21]
  Tmax: 7.75 h
Rattus norvegicus [10]
  Activity: Dose-dependent effect
  ED50: 4 mg/kg
[22]
  AUC(0-inf): 414 µg·h/mL
